Assay results published in ChEMBL document CHEMBL5724801, “EUbOPEN Chemogenomics Library - Multiplex” (2024).
Several values for one entry are separate records, joined by “and”; a condition that tells them apart may be missing. Identical values can stand only once.

Legend:
Assay type in all cases: toxicity, cell-based
HEK-293T = assay: Multiplex assay against HEK293T; conditions: human
Method in brief: (§1)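 Imaging took place on a CQ1 microscope at 37°C and 5% CO2 once compound had been added to live cells stained at seeding with Hoechst33342, BioTracker Green Microtubule Cytoskeleton Dye, MitoTracker Red and Annexin V Alexa Fluor 680. CellPathfinder machine-learning gating classed cells as Hoechst high-intensity objects or normal cells, classed normal cells as having healthy, pyknosed or fragmented nuclei, and classed pyknosed cells as mitotic or apoptotic. Tubulin, mitochondrial-mass and membrane-permeability phenotypes are per cents of the healthy-nucleus cells.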

U2OS = assay: Multiplex assay against U2OS; conditions: human; method in brief: as §1
Fibroblast = assay: Multiplex assay against human fibroblast; method in brief: as §1
[1] = 12 h, 1 µM, compound concentration 1 uM
[2] = 12 h, 10 µM, compound concentration 10 uM
[3] = 24 h, 1 µM, compound concentration 1 uM
[4] = 24 h, 10 µM, compound concentration 10 uM
[5] = 48 h, 1 µM, compound concentration 1 uM
[6] = 48 h, 10 µM, compound concentration 10 uM

## CNC[C@H](O)c1ccc(O)c(O)c1 [EPINEPHRINE]
HEK-293T; [1]
  Population Apoptotic (%): 20% and 56%
  Population Fragmented Nuclei (%): 6%
  Population Healthy Nuclei (%): 81%
  Population Hoechst High Intensity Objects (%): 7% and 6%
  Population Membrane Permeable-Phenotype (%): 0%
  Population Mitochondria Different-Phenotype (%): 31% and 65%
  Population Mitotic Cells (%): 80% and 43%
  Population Normal (%): 92% and 93%
  Population Pyknosed Nuclei (%): 11%
  Population Tubulin-Different-Phenotype (%): 26% and 27%
HEK-293T; [2]
  Population Apoptotic (%): 55% and 56%
  Population Fragmented Nuclei (%): 12% and 11%
  Population Healthy Nuclei (%): 75% and 61%
  Population Membrane Permeable-Phenotype (%): 1% and 0%
  Population Mitochondria Different-Phenotype (%): 65% and 62%
  Population Mitotic Cells (%): 44% and 43%
  Population Normal (%): 90% and 59%
  Population Pyknosed Nuclei (%): 11% and 26%
  Population Tubulin-Different-Phenotype (%): 39% and 25%
HEK-293T; [3]
  Population Apoptotic (%): 19% and 36%
  Population Fragmented Nuclei (%): 9%
  Population Healthy Nuclei (%): 80%
  Population Hoechst High Intensity Objects (%): 5% and 7%
  Population Membrane Permeable-Phenotype (%): 0% and 1%
  Population Mitochondria Different-Phenotype (%): 25% and 41%
  Population Mitotic Cells (%): 80% and 63%
  Population Normal (%): 94% and 92%
  Population Pyknosed Nuclei (%): 9% and 10%
  Population Tubulin-Different-Phenotype (%): 21% and 18%
HEK-293T; [4]
  Population Apoptotic (%): 50% and 80%
  Population Fragmented Nuclei (%): 13% and 11%
  Population Healthy Nuclei (%): 75% and 71%
  Population Membrane Permeable-Phenotype (%): 0%
  Population Mitochondria Different-Phenotype (%): 50% and 43%
  Population Mitotic Cells (%): 50% and 19%
  Population Normal (%): 91% and 60%
  Population Pyknosed Nuclei (%): 11% and 17%
  Population Tubulin-Different-Phenotype (%): 36% and 25%
HEK-293T; [5]
  Population Apoptotic (%): 16% and 35%
  Population Fragmented Nuclei (%): 11% and 12%
  Population Healthy Nuclei (%): 81% and 78%
  Population Hoechst High Intensity Objects (%): 3%
  Population Membrane Permeable-Phenotype (%): 1%
  Population Mitochondria Different-Phenotype (%): 13% and 24%
  Population Mitotic Cells (%): 83% and 64%
  Population Normal (%): 96%
  Population Pyknosed Nuclei (%): 7% and 8%
  Population Tubulin-Different-Phenotype (%): 9% and 15%
HEK-293T; [6]
  Population Apoptotic (%): 33% and 69%
  Population Fragmented Nuclei (%): 21% and 17%
  Population Healthy Nuclei (%): 72% and 67%
  Population Membrane Permeable-Phenotype (%): 0%
  Population Mitochondria Different-Phenotype (%): 25% and 34%
  Population Mitotic Cells (%): 66% and 30%
  Population Normal (%): 96% and 78%
  Population Pyknosed Nuclei (%): 5% and 14%
  Population Tubulin-Different-Phenotype (%): 11% and 13%
U2OS; [1]
  Population Apoptotic (%): 88% and 80%
  Population Fragmented Nuclei (%): 35% and 17%
  Population Healthy Nuclei (%): 56% and 77%
  Population Hoechst High Intensity Objects (%): 2% and 0%
  Population Membrane Permeable-Phenotype (%): 5% and 7%
  Population Mitochondria Different-Phenotype (%): 1% and 2%
  Population Mitotic Cells (%): 11% and 20%
  Population Normal (%): 97% and 100%
  Population Pyknosed Nuclei (%): 7% and 5%
  Population Tubulin-Different-Phenotype (%): 2% and 4%
  Total Cell Count: 229 and 92
U2OS; [2]
  Population Apoptotic (%): 92% and 86%
  Population Fragmented Nuclei (%): 41% and 33%
  Population Healthy Nuclei (%): 45% and 50%
  Population Hoechst High Intensity Objects (%): 6% and 9%
  Population Membrane Permeable-Phenotype (%): 7% and 6%
  Population Mitochondria Different-Phenotype (%): 1% and 2%
  Population Mitotic Cells (%): 8% and 13%
  Population Normal (%): 93% and 90%
  Population Pyknosed Nuclei (%): 13% and 15%
  Population Tubulin-Different-Phenotype (%): 4% and 6%
  Total Cell Count: 199 and 105
U2OS; [3]
  Population Apoptotic (%): 84% and 75%
  Population Fragmented Nuclei (%): 28% and 19%
  Population Healthy Nuclei (%): 64% and 68%
  Population Hoechst High Intensity Objects (%): 2%
  Population Membrane Permeable-Phenotype (%): 6% and 7%
  Population Mitochondria Different-Phenotype (%): 1% and 5%
  Population Mitotic Cells (%): 15% and 25%
  Population Normal (%): 97%
  Population Pyknosed Nuclei (%): 7% and 11%
  Population Tubulin-Different-Phenotype (%): 2% and 1%
  Total Cell Count: 278 and 105
U2OS; [4]
  Population Apoptotic (%): 94% and 100%
  Population Fragmented Nuclei (%): 39% and 31%
  Population Healthy Nuclei (%): 50% and 45%
  Population Hoechst High Intensity Objects (%): 9% and 11%
  Population Membrane Permeable-Phenotype (%): 11% and 2%
  Population Mitochondria Different-Phenotype (%): 5% and 0%
  Population Mitotic Cells (%): 5% and 0%
  Population Normal (%): 90% and 88%
  Population Pyknosed Nuclei (%): 10% and 22%
  Population Tubulin-Different-Phenotype (%): 6% and 2%
  Total Cell Count: 195 and 96
U2OS; [5]
  Population Apoptotic (%): 87% and 92%
  Population Fragmented Nuclei (%): 24% and 18%
  Population Healthy Nuclei (%): 66% and 72%
  Population Hoechst High Intensity Objects (%): 0%
  Population Membrane Permeable-Phenotype (%): 9% and 4%
  Population Mitochondria Different-Phenotype (%): 5% and 3%
  Population Mitotic Cells (%): 12% and 7%
  Population Normal (%): 99%
  Population Pyknosed Nuclei (%): 9%
  Population Tubulin-Different-Phenotype (%): 4% and 2%
  Total Cell Count: 333 and 150
U2OS; [6]
  Population Apoptotic (%): 92% and 94%
  Population Fragmented Nuclei (%): 41% and 36%
  Population Healthy Nuclei (%): 44% and 40%
  Population Hoechst High Intensity Objects (%): 10% and 17%
  Population Membrane Permeable-Phenotype (%): 15% and 24%
  Population Mitochondria Different-Phenotype (%): 8% and 13%
  Population Mitotic Cells (%): 7% and 5%
  Population Normal (%): 89% and 82%
  Population Pyknosed Nuclei (%): 14% and 23%
  Population Tubulin-Different-Phenotype (%): 10% and 13%
  Total Cell Count: 215 and 87
Fibroblast; [1]
  Population Apoptotic (%): 36% and 40%
  Population Fragmented Nuclei (%): 17% and 38%
  Population Healthy Nuclei (%): 66% and 44%
  Population Hoechst High Intensity Objects (%): 1%
  Population Mitochondria Different-Phenotype (%): 3% and 7%
  Population Mitotic Cells (%): 63% and 60%
  Population Normal (%): 98%
  Population Pyknosed Nuclei (%): 16% and 17%
  Population Tubulin-Different-Phenotype (%): 15% and 42%
Fibroblast; [2]
  Population Apoptotic (%): 40% and 32%
  Population Fragmented Nuclei (%): 18% and 39%
  Population Healthy Nuclei (%): 61% and 37%
  Population Hoechst High Intensity Objects (%): 3% and 7%
  Population Mitochondria Different-Phenotype (%): 6% and 8%
  Population Mitotic Cells (%): 60% and 67%
  Population Normal (%): 96% and 92%
  Population Pyknosed Nuclei (%): 20% and 23%
  Population Tubulin-Different-Phenotype (%): 23% and 55%
Fibroblast; [3]
  Population Apoptotic (%): 54% and 23%
  Population Healthy Nuclei (%): 70% and 47%
  Population Hoechst High Intensity Objects (%): 0% and 3%
  Population Membrane Permeable-Phenotype (%): 0% and 12%
  Population Mitochondria Different-Phenotype (%): 3% and 6%
  Population Mitotic Cells (%): 45% and 76%
  Population Normal (%): 99% and 96%
  Population Pyknosed Nuclei (%): 16% and 14%
  Population Tubulin-Different-Phenotype (%): 11% and 32%
Fibroblast; [4]
  Population Apoptotic (%): 65% and 38%
  Population Fragmented Nuclei (%): 16% and 39%
  Population Healthy Nuclei (%): 60% and 44%
  Population Hoechst High Intensity Objects (%): 3%
  Population Membrane Permeable-Phenotype (%): 0% and 12%
  Population Mitochondria Different-Phenotype (%): 5% and 4%
  Population Mitotic Cells (%): 34% and 61%
  Population Normal (%): 96%
  Population Pyknosed Nuclei (%): 23% and 15%
  Population Tubulin-Different-Phenotype (%): 21% and 51%
Fibroblast; [5]
  Population Apoptotic (%): 50% and 38%
  Population Fragmented Nuclei (%): 17% and 41%
  Population Healthy Nuclei (%): 67% and 48%
  Population Hoechst High Intensity Objects (%): 1%
  Population Membrane Permeable-Phenotype (%): 0% and 6%
  Population Mitochondria Different-Phenotype (%): 6% and 5%
  Population Mitotic Cells (%): 50% and 61%
  Population Normal (%): 98%
  Population Pyknosed Nuclei (%): 15% and 10%
  Population Tubulin-Different-Phenotype (%): 23% and 45%
Fibroblast; [6]
  Population Apoptotic (%): 77% and 37%
  Population Fragmented Nuclei (%): 20% and 50%
  Population Healthy Nuclei (%): 65% and 44%
  Population Hoechst High Intensity Objects (%): 2% and 3%
  Population Membrane Permeable-Phenotype (%): 2% and 6%
  Population Mitochondria Different-Phenotype (%): 4% and 3%
  Population Mitotic Cells (%): 22% and 62%
  Population Normal (%): 97% and 96%
  Population Pyknosed Nuclei (%): 13% and 5%
  Population Tubulin-Different-Phenotype (%): 32% and 46%
